In PMC5843917 (Journal of the Renin-Angiotensin-Aldosterone System: JRAAS, 2017):

Legend:
aldosterone and cortisol = details: cited from earlier work
[1] = tested on: blood pressure, ACTH-stimulated cortisol; details: primary hypertension, all doses tested; cited from earlier work
serum K+ [2] = assay: Oral K+ challenge Day 7: serum K+ and K+ renal clearance; assay type: in vivo, human
How it was run: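 On Day 7 of once-daily oral dosing, healthy adults received an oral 40 mEq K+ load 3 h post-dose. Dietary K+ that day was cut by 40 mEq to hold daily intake at 125 mEq. Serum K+ was followed for 5 h post-challenge, and Cavg was taken over 5 h. Renal clearance = urinary excretion / serum AUC. Post-challenge K+ was fitted with a hyperbolic Emax model (additive above placebo).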

urine aldosterone = assay: 24-hour urine aldosterone excretion after multiple dosing; assay type: in vivo, human; details: spironolactone 25 mg/d
How it was run: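 Once-daily oral dosing for 8 days in healthy adults (0.1–100 mg; solution in degassed Sprite; double-dummy with an MR antagonist capsule). Urine pooled over 24 h from pre-dose Day 3 to pre-dose Day 4, and from pre-dose Day 7 to pre-dose Day 8, and assayed for aldosterone. Data ln-transformed and fitted with a mixed model (fixed treatment and period, random subject). Ratios of LS geometric means with 90% CIs.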

urinary K+ excretion = assay: 24-hour urinary K+ excretion Days 3 and 7; assay type: in vivo, human; details: spironolactone 25 mg/d
plasma aldosterone = assay: Basal plasma aldosterone concentration; assay type: in vivo, human; details: multiple dose, model estimate (CV%)
[3] = Safety and tolerability in healthy subjects; assay type: in vivo, human; details: multiple administration, ASEB
How it was run: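 Two studies in healthy adults confined to the unit: a single ascending oral dose (0.1–300 mg) and once-daily dosing for 8 days (0.1–100 mg) with placebo and an MR antagonist in double-dummy crossover. Safety covered vital signs, ECG, and hepatic and renal laboratory tests. Blood pressure was taken repeatedly over Days 3 and 7. Average MAP = area under the MAP–time curve to 24 h divided by 24 h.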

[4] = tested on: plasma cortisol and 11-deoxycortisol (CYP11B1); assay: IV ACTH challenge Day 8: plasma cortisol and 11-deoxycortisol; assay type: in vivo, human; details: spironolactone 25 mg/d
How it was run: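 IV ACTH challenge 1 h after the Day 8 oral dose, following daily dosing at 0.1–100 mg in healthy adults (crossover with placebo and an MR antagonist). Plasma cortisol and 11-deoxycortisol were drawn at −15, 30 and 60 min. Read-out was mean change from pre-challenge, with cortisol expressed as the average post-challenge concentration over the 1-h period.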

[5] = tested on: plasma aldosterone, corticosterone, 11-deoxycorticosterone; assay: IV ACTH challenge Day 8: plasma aldosterone and precursors; assay type: in vivo, human
How it was run: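 After 8 days of oral once-daily dosing in healthy adults, an IV ACTH challenge was given 1 h post-dose on Day 8. Plasma aldosterone, corticosterone and 11-deoxycorticosterone were drawn at −15 min (baseline) and at 30 and 60 min post-challenge. Read-out was change from pre-challenge, averaged over 30 and 60 min. Stimulated aldosterone was fitted with a hyperbolic Imax model against dose and plasma drug level.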

serum K+ [6] = assay: Basal serum potassium after multiple dosing; assay type: in vivo, human; details: model estimate (CV%)
[7] = cited from earlier work

## N#Cc1ccc([C@H]2CCc3cncn32)c(F)c1 [LCI699]
Aldosterone and cortisol; Na+-depleted healthy volunteers, dose-dependent
  plasma and 24-h urinary aldosterone: decreased both plasma and 24-h urinary aldosterone
Aldosterone and cortisol; all three doses (0.5, 1 and 3 mg)
  ACTH-stimulated aldosterone elevation: inhibited ACTH-stimulated aldosterone elevation
Aldosterone and cortisol; higher dose of 3 mg
  ACTH-stimulated cortisol production: significantly inhibited ACTH-stimulated cortisol production
[1]
  ACTH-stimulated cortisol production: significantly inhibited ACTH-stimulated cortisol production

## CC(=O)S[C@@H]1CC2=CC(=O)CC[C@]2(C)[C@H]2CC[C@@]3(C)[C@@H](CC[C@@]34CCC(=O)O4)[C@H]12 [Spironolactone]
Serum K+ [2]; spironolactone 25 mg/d, Day 7
  average serum K+ over 5 h post oral K+ challenge (Cavg, mean±SD): 4.5 ± 0.2 mmol/L
Serum K+ [2]; stimulated, post-K+ challenge, model estimate (CV%)
  Spironolactone (50 mg) effect on K+: 0.09 (68%) mM
Urine aldosterone
  effect on urine aldosterone excretion: elevated urine aldosterone excretion
Urinary K+ excretion; Day 3, placebo 99±19
  24-hour urinary K+ excretion (mean±SD): 97 ± 20 mmol
Urinary K+ excretion; Day 7, placebo 110±23
  24-hour urinary K+ excretion (mean±SD): 117 ± 17 mmol
Plasma aldosterone
  Spironolactone (50 mg) effect on PAC: 49 (19%) pg/ml
[3]
  effects on mean arterial pressure (MAP): no clear effects
[4]
  plasma cortisol after ACTH challenge compared to placebo: No differences
[5]; spironolactone 25 mg/d, Day 8
  effect on PAC following the ACTH challenge: no effect on PAC
[5]; stimulated, post-ACTH, model estimate (CV%)
  Spironolactone (50 mg) effect on PAC: 18 (89%) pg/ml
Serum K+ [6]
  Spironolactone (50 mg) effect on K+: 0.02 (232%) mM

## C[C@]12CCC(=O)C=C1CC[C@@H]1[C@@H]2[C@@H](O)C[C@]2(C=O)[C@@H](C(=O)CO)CC[C@@H]12 [aldosterone]
[7]
  disappearance half-life of radiolabeled aldosterone: 35 min
